Tests used:
Type in all cases: functional
Conditions in all cases: for zone of inhibition at 100 µg/mL: read-out: DIZ
Aspergillus niger = assay: Antimicrobial activity against Aspergillus niger at 100 ug/ml after 24 to 48 hrs by disk diffusion method
Outline: (§1)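 Disc diffusion (cup plate) screen. Organism suspensions were applied to plates and incubated at 36 °C for 24–48 h in a sufficiently humid chamber, after which the zone of inhibition was read. Compounds were dissolved in DMSO as a stock solution and serially diluted to test solutions of 25, 50, 75, 100 and 150 µg/ml.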

[1] = test system: Staphylococcus epidermidis; assay: Antimicrobial activity against Staphylococcus epidermidis at 100 ug/ml after 24 to 48 hrs by disk diffusion method; outline: as §1
Staphylococcus aureus = assay: Antimicrobial activity against Staphylococcus aureus at 100 ug/ml after 24 to 48 hrs by disk diffusion method; outline: as §1
Bacillus subtilis = assay: Antimicrobial activity against Bacillus subtilis at 100 ug/ml after 24 to 48 hrs by disk diffusion method; outline: as §1

Row | Molecule | inhibition zone (IZ) (Aspergillus niger) [mm] | zone of inhibition at 100 µg/mL [1] [mm] | zone of inhibition at 100 µg/mL (Aspergillus niger) [mm] | zone of inhibition at 100 µg/mL (Staphylococcus aureus) [mm] | zone of inhibition at 100 µg/mL (Bacillus subtilis) [mm] | inhibition zone (IZ) [1] [mm] | inhibition zone (IZ) (Staphylococcus aureus) [mm] | inhibition zone (IZ) (Bacillus subtilis) [mm]
1 | NYSTATIN | 28 |  |  |  |  |  |  | 
2 | CCOC(=O)C1=C(N)OC(c2c[nH]c3ccccc23)=C(C#N)[C@@]12C(=O)N(Cc1ccccc1)c1ccccc12 |  | 15 | 24 | 16 | 14 |  |  | 
3 | CCOC(=O)CN1C(=O)[C@]2(C(C#N)=C(N)OC(c3c[nH]c4ccccc34)=C2C#N)c2ccccc21 |  | 25 | 25 | 24 | 26 |  |  | 
4 | CCOC(=O)C1=C(N)OC(c2c[nH]c3ccccc23)=C(C#N)[C@@]12C(=O)N(C)c1ccccc12 |  | 14 | 23 | 18 | 13 |  |  | 
5 | GENTAMICIN SULFATE | 28 |  |  |  |  | 28 | 26 | 30
6 | Cc1[nH]c2ccccc2c1C1=C(C#N)[C@@]2(C(=O)c3cccc4cccc2c34)C(C#N)=C(N)O1 |  | 16 | 26 | 20 | 19 |  |  | 
7 | C#CCN1C(=O)[C@]2(C(C#N)=C(N)OC(c3c[nH]c4ccccc34)=C2C#N)c2ccccc21 |  | 19 | 25 | 18 | 20 |  |  | 
8 | O=C(N[C@H](CO)[C@H](O)c1ccc([N+](=O)[O-])cc1)C(Cl)Cl [CHLORAMPHENICOL] |  | 31 | 25 | 29 | 32 |  |  | 
9 | CCOC(=O)C1=C(N)OC(c2c[nH]c3ccccc23)=C(C#N)[C@@]12C(=O)Nc1ccccc12 |  | 18 | 23 | 18 | 19 |  |  | 
10 | N#CC1=C(N)OC(c2c[nH]c3ccccc23)=C(C#N)[C@@]12C(=O)Nc1ccccc12 |  | 30 | 28 | 29 | 28 |  |  | 
11 | N#CC1=C(N)OC(c2c[nH]c3ccccc23)=C(C#N)[C@@]12C(=O)N(Cc1ccccc1)c1ccccc12 |  | 31 | 24 | 29 | 30 |  |  | 
12 | Cn1cc(C2=C(C#N)[C@@]3(C(=O)c4cccc5cccc3c45)C(C#N)=C(N)O2)c2ccccc21 |  | 38 | 28 | 39 | 36 |  |  | 
13 | CCOC(=O)C1=C(N)OC(c2c[nH]c3ccccc23)=C(C#N)[C@@]12C(=O)c1cccc3cccc2c13 |  | 18 | 27 | 20 | 17 |  |  | 
14 | CN1C(=O)[C@]2(C(C#N)=C(N)OC(c3c[nH]c4ccccc34)=C2C#N)c2ccccc21 |  | 28 | 27 | 27 | 26 |  |  | 
15 | CCOC(=O)CN1C(=O)[C@@]2(C(C#N)=C(c3c[nH]c4ccccc34)OC(N)=C2C(=O)OCC)c2ccccc21 |  | 10 | 21 | 14 | 12 |  |  | 
16 | CCOC(=O)C1=C(N)OC(c2cn(C)c3ccccc23)=C(C#N)[C@@]12C(=O)c1cccc3cccc2c13 |  | 18 | 22 | 19 | 18 |  |  | 
17 | CCOC(=O)C1=C(N)OC(c2c(C)[nH]c3ccccc23)=C(C#N)[C@@]12C(=O)c1cccc3cccc2c13 |  | 16 | 26 | 20 | 18 |  |  | 
18 | CCCCN1C(=O)[C@@]2(C(C#N)=C(c3c[nH]c4ccccc34)OC(N)=C2C(=O)OCC)c2ccccc21 |  | 14 | 27 | 16 | 17 |  |  | 
19 | C#CCN1C(=O)[C@@]2(C(C#N)=C(c3c[nH]c4ccccc34)OC(N)=C2C(=O)OCC)c2ccccc21 |  | 16 | 25 | 16 | 17 |  |  | 
20 | N#CC1=C(N)OC(c2c[nH]c3ccccc23)=C(C#N)[C@@]12C(=O)c1cccc3cccc2c13 |  | 39 | 29 | 38 | 40 |  |  | 
21 | C=CCN1C(=O)[C@@]2(C(C#N)=C(c3c[nH]c4ccccc34)OC(N)=C2C(=O)OCC)c2ccccc21 |  | 13 | 21 | 18 | 14 |  |  | 

Source: ChEMBL document CHEMBL1177778, “One-pot multicomponent synthesis and anti-microbial evaluation of 2'-(indol-3-yl)-2-oxospiro(indoline-3,4'-pyran) derivatives” (2010)
